Assay results as given in ChEMBL document CHEMBL3102784, “Salicylanilide diethyl phosphates: synthesis, antimicrobial activity and cytotoxicity” (Bioorg Med Chem, 2014).
Values after ≈ are worked out from the molar mass of the structure shown.

Experiments:
Type in all cases: functional
[1] = tested on: Mycobacterium tuberculosis; assay: Antimycobacterial activity against isoniazid, rifamycin and streptomycin-resistant Mycobacterium tuberculosis 9449/2006 after 14 days; conditions: 9449/2006, 336 h
Method in brief: (§1)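 Drug-resistant M. tuberculosis strains (MDR, one XDR), inoculum dilution 10^3. MIC by micromethod in Šula's semisynthetic medium at 37 °C, compounds in DMSO, concentration series as for the drug-susceptible strain. Read after 14 and 21 days.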

[2] = tested on: Mycobacterium tuberculosis; assay: Antimycobacterial activity against isoniazid, rifamycin, streptomycin, ethambutol and ofloxacin, clofazimine-resistant Mycobacterium tuberculosis Praha 4 after 21 days; conditions: Praha 4, 504 h; method in brief: as §1
[3] = tested on: Mycobacterium tuberculosis; assay: Antimycobacterial activity against isoniazid, rifampicin, rifabutin, streptomycin and ethambutol-resistant Mycobacterium tuberculosis 234/2005 after 14 days; conditions: 234/2005, 336 h; method in brief: as §1
[4] = tested on: Mycobacterium tuberculosis; assay: Antimycobacterial activity against isoniazid, rifampicin, rifabutin, streptomycin and ethambutol-resistant Mycobacterium tuberculosis 234/2005 after 21 days; conditions: 234/2005, 504 h; method in brief: as §1
[5] = tested on: Mycobacterium tuberculosis; assay: Antimycobacterial activity against isoniazid, rifamycin, streptomycin, ethambutol, clofazimine, ofloxacin, gentamicin and amikacin-resistant Mycobacterium tuberculosis Praha 131 after 14 days; conditions: Praha 131, 336 h; method in brief: as §1
[6] = tested on: Mycobacterium tuberculosis; assay: Antimycobacterial activity against isoniazid, rifamycin, streptomycin, ethambutol and clofazimine-resistant Mycobacterium tuberculosis Praha 1 after 21 days; conditions: Praha 1, 504 h; method in brief: as §1
[7] = tested on: Mycobacterium tuberculosis; assay: Antimycobacterial activity against isoniazid, rifamycin and streptomycin-resistant Mycobacterium tuberculosis 9449/2006 after 21 days; conditions: 9449/2006, 504 h; method in brief: as §1
[8] = tested on: Mycobacterium tuberculosis; assay: Antimycobacterial activity against isoniazid, rifamycin, streptomycin, ethambutol and clofazimine-resistant Mycobacterium tuberculosis Praha 1 after 14 days; conditions: Praha 1, 336 h; method in brief: as §1
[9] = tested on: Mycobacterium tuberculosis; assay: Antimycobacterial activity against isoniazid, rifamycin, streptomycin, ethambutol, clofazimine, ofloxacin, gentamicin and amikacin-resistant Mycobacterium tuberculosis Praha 131 after 21 days; conditions: Praha 131, 504 h; method in brief: as §1
[10] = tested on: Mycobacterium tuberculosis; assay: Antimycobacterial activity against isoniazid, rifamycin, streptomycin, ethambutol and ofloxacin, clofazimine-resistant Mycobacterium tuberculosis Praha 4 after 14 days; conditions: Praha 4, 336 h; method in brief: as §1

Row | SMILES | MIC [1] | MIC [2] | MIC [3] | MIC [4] | MIC [5] | MIC [6] | MIC [7] | MIC [8] | MIC [9] | MIC [10]
1 | CCOP(=O)(OCC)Oc1ccc(Br)cc1C(=O)Nc1ccc(C(F)(F)F)cc1 | 1 µM (≈ 0.496 µg/mL) | 1 µM (≈ 0.496 µg/mL) | 1 µM (≈ 0.496 µg/mL) | 1 µM (≈ 0.496 µg/mL) | 1 µM (≈ 0.496 µg/mL) | 1 µM (≈ 0.496 µg/mL) | 1 µM (≈ 0.496 µg/mL) | 1 µM (≈ 0.496 µg/mL) | 1 µM (≈ 0.496 µg/mL) | 1 µM (≈ 0.496 µg/mL)
2 | CCOP(=O)(OCC)Oc1ccc(Cl)cc1C(=O)Nc1ccc(Cl)c(Cl)c1 | 1 µM (≈ 0.453 µg/mL) | 1 µM (≈ 0.453 µg/mL) | 1 µM (≈ 0.453 µg/mL) | 1 µM (≈ 0.453 µg/mL) | 1 µM (≈ 0.453 µg/mL) | 1 µM (≈ 0.453 µg/mL) | 1 µM (≈ 0.453 µg/mL) | 1 µM (≈ 0.453 µg/mL) | 1 µM (≈ 0.453 µg/mL) | 1 µM (≈ 0.453 µg/mL)
3 | CCOP(=O)(OCC)Oc1ccc(Br)cc1C(=O)Nc1ccc(Cl)c(Cl)c1 | 1 µM (≈ 0.497 µg/mL) | 1 µM (≈ 0.497 µg/mL) | 1 µM (≈ 0.497 µg/mL) | 1 µM (≈ 0.497 µg/mL) | 1 µM (≈ 0.497 µg/mL) | 1 µM (≈ 0.497 µg/mL) | 1 µM (≈ 0.497 µg/mL) | 1 µM (≈ 0.497 µg/mL) | 1 µM (≈ 0.497 µg/mL) | 1 µM (≈ 0.497 µg/mL)
4 | CCOP(=O)(OCC)Oc1cc(Cl)ccc1C(=O)Nc1ccc(C(F)(F)F)cc1 | 1 µM (≈ 0.452 µg/mL) | 1 µM (≈ 0.452 µg/mL) | 1 µM (≈ 0.452 µg/mL) | 1 µM (≈ 0.452 µg/mL) | 1 µM (≈ 0.452 µg/mL) | 1 µM (≈ 0.452 µg/mL) | 1 µM (≈ 0.452 µg/mL) | 1 µM (≈ 0.452 µg/mL) | 1 µM (≈ 0.452 µg/mL) | 1 µM (≈ 0.452 µg/mL)
5 | NNC(=O)c1ccncc1 [ISONIAZID] | 16 µM (≈ 2.19 µg/mL) | 16 µM (≈ 2.19 µg/mL) | 16 µM (≈ 2.19 µg/mL) | 16 µM (≈ 2.19 µg/mL) | 16 µM (≈ 2.19 µg/mL) | 16 µM (≈ 2.19 µg/mL) | 16 µM (≈ 2.19 µg/mL) | 16 µM (≈ 2.19 µg/mL) | 16 µM (≈ 2.19 µg/mL) | 16 µM (≈ 2.19 µg/mL)
6 | CCOP(=O)(OCC)Oc1ccc(Cl)cc1C(=O)Nc1ccc(C(F)(F)F)cc1 | 1 µM (≈ 0.452 µg/mL) | 1 µM (≈ 0.452 µg/mL) | 1 µM (≈ 0.452 µg/mL) | 1 µM (≈ 0.452 µg/mL) | 1 µM (≈ 0.452 µg/mL) | 1 µM (≈ 0.452 µg/mL) | 1 µM (≈ 0.452 µg/mL) | 1 µM (≈ 0.452 µg/mL) | 1 µM (≈ 0.452 µg/mL) | 1 µM (≈ 0.452 µg/mL)
